# Shown are actives, neighbours in structure and some others; about 2.6% of the full set was active somewhere.
# SENP8 block-1 – human SENP8 protease inhibitors, primary screen, biochemical, fluorescence, Nedd8 protein substrate, uHTS | Sentrin-specific protease 8 (Homo sapiens), Q96LD8 | recombinant SENP8 | inhibition, % at 20 µM | 360,000 compounds, 0.64% hits | AID 602440, 2012; in the data active means inhibition mostly above about 40%, no sharp cut-off; inactive means mostly below about 27%
# Target sequence (Q96LD8 whole entry, looked up): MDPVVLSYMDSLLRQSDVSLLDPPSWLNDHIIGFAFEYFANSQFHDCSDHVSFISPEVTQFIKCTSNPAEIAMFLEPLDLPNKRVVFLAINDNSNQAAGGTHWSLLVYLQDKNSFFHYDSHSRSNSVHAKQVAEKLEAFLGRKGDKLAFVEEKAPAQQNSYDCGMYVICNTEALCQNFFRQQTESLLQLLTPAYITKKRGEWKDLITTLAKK
# SENP8 block-2 – SENP8 protease inhibitors, primary screen, biochemical, luminescence. purified SENP8, Z-RLRGG-aminoluciferin cleavage. inhibition, % at 10 µM. 330,000 compounds, 1.2% hits. AID 2540, 2010; in the data active means inhibition above about 50%
# Platelet DG rel – inhibitors of platelet dense granule secretion, primary screen, cell-based, MLPCN, human platelets; human platelet-rich plasma, SFLLRN dense granule ATP release, luminescence; inhibition, %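 (compounds screened at 7.5 µM in platelet-rich plasma)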; 300,000 compounds, 0.22% hits;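 active means mean replicate score, as percent of positive control, at or above 50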
# SENP7 inh – SENP7 protease inhibitors, primary screen, biochemical, luminescence, uHTS | recombinant SENP7, Z-RLRGG-aminoluciferin luminescence, 40 min | inhibition, % at 5 µM | 330,000 compounds, 1.5% hits | AID 434973, 2010;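 active means inhibition above about 50% at the single test dose, limit read from the data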;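 further: plate controls were DMSO with enzyme for no effect and no enzyme buffer wells for full effect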
# Target sequence (Q9BQF6 706-1050 limits assumed): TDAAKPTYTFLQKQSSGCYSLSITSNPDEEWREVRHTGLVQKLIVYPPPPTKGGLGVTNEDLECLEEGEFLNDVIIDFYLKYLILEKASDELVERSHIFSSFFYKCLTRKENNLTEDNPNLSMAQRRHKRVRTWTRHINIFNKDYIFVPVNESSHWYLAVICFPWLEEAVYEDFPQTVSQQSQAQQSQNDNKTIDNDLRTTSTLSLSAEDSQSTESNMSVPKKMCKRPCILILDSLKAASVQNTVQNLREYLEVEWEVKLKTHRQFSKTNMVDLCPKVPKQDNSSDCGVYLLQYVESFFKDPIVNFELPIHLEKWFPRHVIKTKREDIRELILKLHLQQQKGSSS
# SENP6 inh – SENP6 protease inhibitors, primary screen, biochemical, luminescence, uHTS. Sentrin-specific protease 6 (Homo sapiens), Q9GZR1. Recombinant SENP6 catalytic domain, aminoluciferin luminescence. inhibition, % at 10 µM. 330,000 compounds, 1.8% hits;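 active means inhibition above about 50% at the single tested dose, limit read from the data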;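 further: plate controls were DMSO wells with enzyme for no effect and DMSO wells lacking enzyme for full effect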
# SENP1 inh – human SENP1 catalytic domain inhibitors, primary screen, biochemical, FRET, uHTS. Sentrin-specific protease 1 (Homo sapiens), Q9P0U3. recombinant SENP1 catalytic domain, CyPet-SUMO1-YPet FRET cleavage. inhibition, % at 10 µM. 360,000 compounds, 0.21% hits;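 active means inhibition at least 30% at 10 µM, raw YFP signal under a set limit, fluorescence ratio 0.5 to 1.5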;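 further: 0% = enzyme with DMSO and 100% = no enzyme wells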
#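 Compound: 10 µM single point, 0.5% DMSO; Test system: hSENP1 catalytic domain, recombinant; Timing: 50 min reaction at room temperature; Technique: FRET, CFP and YFP emission; Control set: no-enzyme wells low, DMSO-plus-enzyme wells high control.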
# SENP8 confirm – SENP8 protease inhibitors, retest, confirmation, biochemical, luminescence, single concentration. shares compounds with SENP7 inh. Recombinant SENP8, Z-RLRGG-aminoluciferin luminescence, 60 min. 6,200 compounds, 40% hits. inhibition, % at 12.5 µM;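 active means mean inhibition across replicates above about 50%, limit read from the data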
# SENP6 confirm – SENP6 protease inhibitors, confirmation, biochemical, luminescence, single concentration; shares compounds with SENP7 inh; recombinant SENP6, Z-RLRGG-aminoluciferin luminescence; inhibition, % at 12.5 µM; 6,200 compounds, 58% hits
# SENP7 conf – SENP7 protease inhibitors, retest, confirmation, biochemical, luminescence, single concentration; shares compounds with SENP7 inh; recombinant SENP7, Z-RLRGG-aminoluciferin luminescence, 40 min; 6,200 compounds, 69% hits; inhibition, % at 12.5 µM
# Casp3 SENP sel – caspase-3 protease inhibitors, confirmation, selectivity assay for SENP inhibitor project, biochemical, single concentration; inhibition, % at 12.5 µM; 6,200 compounds, 60% hits; purified caspase-3, Z-DEVD-aminoluciferin luminescence, 60 min; shares compounds with SENP7 inh;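 active means mean inhibition above about 50%, limit read from the data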;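 further: plate controls were enzyme with DMSO for no effect and wells without caspase-3 for full effect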
# Luc interf – luminescence interference (SENP counter-screen). shares compounds with SENP7 inh. Pre-incubated SENP8/Z-RLRGG-aminoluciferin, luciferase luminescence interference. inhibition, % at 12.5 µM. 6,200 compounds, 39% hits. AID 488919;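 active means mean inhibition above about 50% when retested at one dose, limit read from the data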;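 further: plate controls were DMSO wells with completed reaction for no effect and substrate without enzyme for full effect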
# Numbers without * were called inactive; · = not tested or not shown.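 How the source made its calls, unless noted: active means mean inhibition above about 50% in the one-dose retest (limit read from the data); inactive means the rest.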
SMILES,SENP8 block-1,SENP8 block-2,Platelet DG rel,SENP7 inh,SENP6 inh,SENP1 inh,SENP8 confirm,SENP6 confirm,SENP7 conf,Casp3 SENP sel,Luc interf
Cc1cc(-n2c(C)cc(C(=O)COc3ccc(F)c(F)c3)c2C)no1,2,46,·,40,64*,-4,60*,59*,81*,48,26
CS(=O)(=O)/C(C#N)=C\c1cnc(S(=O)(=O)c2ccccc2)s1,·,-1,14,-5,25,·,·,·,·,·,·
CCOC(=O)c1sc(NC(=O)c2ccc(C)s2)cc1C,-323,20,-1,73*,43,2,17,37,71*,47,18
CCCCn1c(NC(=O)c2ccc(Br)o2)c(S(=O)(=O)c2ccccc2)c2nc3ccccc3nc21,-286,86*,-2,49,87*,-29,-3,40,12,-5,-4
CCC(C)(C)NC(=O)C(c1ccccc1Cl)N(Cc1cccnc1)C(=O)CCC(=O)Nc1cc(C)on1 (stereo not given),18,-4,-1,5,-10,-1,·,·,·,·,·
Cc1ccnc(NC(=O)c2cc3ccccc3o2)c1,-4,90*,29,99*,94*,-7,96*,97*,102*,97*,94*
Cc1ccc(OCCn2ncc3ccccc3c2=O)c(C)c1,14,-6,10,-4,-14,0,·,·,·,·,·
c1ccc(-c2nccc(-c3ccc4c(c3)OCO4)n2)cc1,-353,-8,8,1,27,-2,·,·,·,·,·
COc1cccc(N=Nc2c(N)[nH]n3c(=O)c4c(nc23)CCCC4)c1,50*,-3,1,10,3,4,·,·,·,·,·
CC(C)(C)NC(=O)Nc1ccccc1C(N)=O,-33,-6,5,-1,0,4,·,·,·,·,·
CCCCCN1C=CC(=C2C(=O)c3ccccc3C2=O)C=C1,24,96*,42,97*,96*,28,94*,96*,100*,96*,46
Cc1cccc(N2C(=O)c3cccc4c(N)ccc(c34)C2=O)c1,-82,2,13,-2,21,-26,·,·,·,·,·
Cn1cccc1C(=O)N/N=C/c1c(Cl)cccc1Cl,4,76*,9,83*,79*,10,83*,82*,72*,91*,26
Cc1cc(C)cc(-c2nc(-c3ccncc3)no2)c1,5,66*,6,61*,74*,-1,31,27,21,50*,16
OC(COC(c1ccccc1)c1ccccc1)CN1CCN(c2cccc(Cl)c2)CC1 (stereo not given),3,-5,3,-10,101*,1,4,-2,0,-3,-4
CSc1nsc(/C=C/Nc2ccc(Cl)cc2)c1C#N,-220,23,-4,7,55*,8,-11,-5,2,2,-2
O=C(NNC(=O)c1cc2ccccc2cc1O)c1cccs1,-17,95*,8,87*,93*,-8,97*,98*,102*,97*,91*
O=C(N/N=C/c1ccc(Cl)cc1Cl)c1ccc2nc[nH]c2c1,11,-5,9,0,-16,5,·,·,·,·,·
O=C(Nc1cccc(Cl)c1)c1ccc2ncsc2c1,9,49,9,62*,57*,1,60*,60*,86*,51*,68*
CC1CC(C)(C)CC2(C1)NC(=O)N(CC(=O)N1CCN(S(=O)(=O)c3ccc(F)c(F)c3F)CC1)C2=O (stereo not given),12,·,·,·,·,3,·,·,·,·,·
O=C(Nc1nc2ccc(Cl)cc2s1)c1ccco1,-166,81*,4,89*,86*,0,41,80*,59*,86*,17
CCOC(=O)c1sc(NC(=O)c2ccc(OC)cc2)nc1C,-63,4,-1,50,-2,-1,·,·,·,·,·
CCN1C(=O)c2ccc(C(=O)NCc3ccc4c(c3)OCO4)cc2C1=O,2,9,0,-1,-7,2,·,·,·,·,·
O=C(/C=C/Nc1ccc(Br)cc1F)c1ccco1,-410,96*,65*,98*,95*,-114,-2,93*,100*,86*,28
CCOc1ccc(C2Nc3cccc4cccc(c34)N2)cc1OC,24,2,4,4,-26,10,·,·,·,·,·
SMILES,SENP8 block-1,SENP8 block-2,Platelet DG rel,SENP7 inh,SENP6 inh,SENP1 inh,SENP8 confirm,SENP6 confirm,SENP7 conf,Casp3 SENP sel,Luc interf
COc1ccc(/C=C/c2noc(-c3ccccc3O)n2)cc1,-8,88*,6,88*,89*,-1,57*,49,62*,53*,4
Nc1ccc2nc(-c3ccccc3)[nH]c2c1,-318,34,4,46,70*,-23,61*,65*,89*,90*,76*
O=C(c1ccsc1)N1CCN(C(=O)c2cccs2)CC1,22,-10,-1,-5,-5,2,·,·,·,·,·
Cc1ccc(O)c(NC(=O)c2ccc3c(c2)C(=O)N(Cc2cccnc2)C3=O)c1,8,39,15,86*,47,6,0,14,32,18,-1
CCc1c(-c2cccc(Br)c2)ncn1Cc1cccc(-c2ccccc2)c1,10,·,·,·,·,1,·,·,·,·,·
CCCCS(=O)(=O)NC1=NCN(CC)CN1,19,-2,8,8,-7,-1,·,·,·,·,·
Oc1ccc(C=NNc2nc3ccccc3s2)c(O)c1,-196,·,·,·,·,-7,·,·,·,·,·
O=C(NNC(=O)c1ccccc1Br)c1ccncc1,17,5,-2,3,-1,-4,·,·,·,·,·
